Assay results from ChEMBL document CHEMBL1127689, “Novel 4-(aryloxy)tetrahydropyridine analogs of MPTP as monoamine oxidase A and B substrates” (J Med Chem, 1994).

Key:
[1] = substrate: CN1CC=C(Oc2ccccc2)CC1; experiment: (§1) Oxidation by human mono-amine oxidase MAO-A
Summary of the method: (§2)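 MAO-A preparation was diluted 1:4 in 20 mM phosphate, pH 7.4, with 20% w/v glycerol and used at 0.17 μM. Four substrate concentrations were used, from 500–62.5 μM solutions in 100 mM sodium phosphate, pH 7.4, after 1 min at 37 °C. Initial rates were taken from the 324 nm amino enone absorbance, read every 3 s for 2 min, in duplicate. Km and TN came from double-reciprocal plots.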

[2] = substrate: CN1CC=C(Oc2cccc3ccccc23)CC1; experiment: as §1; summary of the method: as §2
[3] = substrate: CN1CC=C(Cc2cc3ccccc3c3ccccc23)CC1; experiment: as §1; summary of the method: as §2
[4] = substrate: CN1CC=C(Oc2ccc(C(C)(C)C)cc2)CC1; experiment: as §1; summary of the method: as §2
[5] = substrate: CN1CC=C(Oc2ccc3ccccc3c2)CC1; experiment: as §1; summary of the method: as §2
[6] = substrate: CN1CC=C(Oc2ccc(Cl)cc2Cl)CC1; experiment: as §1; summary of the method: as §2
[7] = substrate: CCCCc1ccc(OC2=CCN(C)CC2)cc1; experiment: as §1; summary of the method: as §2
[8] = substrate: CN1CC=C(Oc2cc3ccccc3c3ccccc23)CC1; experiment: as §1; summary of the method: as §2
[9] = substrate: CN1CC=C(Oc2ccc(-c3ccccc3)cc2)CC1; experiment: as §1; summary of the method: as §2
[10] = substrate: CN1CC=C(Oc2ccccc2)CC1; experiment: (§3) Oxidation by bovine mono-amine oxidase B MAO-B; set-up: species or system Bos taurus
Summary of the method: (§4)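 Bovine liver mitochondrial MAO-B, partially purified, at 0.087 μM. Four substrate concentrations were used, from 500–62.5 μM solutions in 100 mM sodium phosphate, pH 7.4. Each was equilibrated 1 min at 37 °C before enzyme was added. Amino enone formation was read at 324 nm every 3 s for 2 min, in duplicate. Km and TN came from Lineweaver-Burk double-reciprocal plots of initial rates.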

[11] = substrate: CN1CC=C(Oc2cccc3ccccc23)CC1; experiment: as §3; set-up: species or system Bos taurus; summary of the method: as §4
[12] = substrate: CN1CC=C(Oc2ccc(C(C)(C)C)cc2)CC1; experiment: as §3; set-up: species or system Bos taurus; summary of the method: as §4
[13] = substrate: CN1CC=C(Oc2ccc3ccccc3c2)CC1; experiment: as §3; set-up: species or system Bos taurus; summary of the method: as §4
[14] = substrate: CN1CC=C(Cc2ccc3ccccc3c2)CC1; experiment: as §3; set-up: species or system Bos taurus; summary of the method: as §4
[15] = substrate: CN1CC=C(Oc2ccc(Cl)cc2Cl)CC1; experiment: as §3; set-up: species or system Bos taurus; summary of the method: as §4
[16] = substrate: CCCCc1ccc(OC2=CCN(C)CC2)cc1; experiment: as §3; set-up: species or system Bos taurus; summary of the method: as §4
[17] = substrate: CN1CC=C(Oc2ccc(-c3ccccc3)cc2)CC1; experiment: as §3; set-up: species or system Bos taurus; summary of the method: as §4

B1: Amine oxidase [flavin-containing] A (Homo sapiens) (protein)
chain: MENQEKASIAGHMFDVVVIGGGISGLSAAKLLTEYGVSVLVLEARDRVGGRTYTIRNEHVDYVDVGGAYVGPTQNRILRLSKELGIETYKVNVSERLVQYVKGKTYPFRGAFPPVWNPIAYLDYNNLWRTIDNMGKEIPTDAPWEAQHADKWDKMTMKELIDKICWTKTARRFAYLFVNINVTSEPHEVSALWFLWYVKQCGGTTRIFSVTNGGQERKFVGGSGQVSERIMDLLGDQVKLNHPVTHVDQSSDNIIIETLNHEHYECKYVINAIPPTLTAKIHFRPELPAERNQLIQRLPMGAVIKCMMYYKEAFWKKKDYCGCMIIEDEDAPISITLDDTKPDGSLPAIMGFILARKADRLAKLHKEIRKKKICELYAKVLGSQEALHPVHYEEKNWCEEQYSGGCYTAYFPPGIMTQYGRVIRQPVGRIFFAGTETATKWSGYMEGAVEAGERAAREVLNGLGKVTEKDIWVQEPESKDVPAVEITHTFWERNLPSVSGLLKIIGFSTSVTALGFVLYKYKLLPRS
B1 was tested, and the Km [1] was 55 µM, the Km [2] was 144 µM and the Km [3] was 480 µM. For the same protein, the Km [4] was 130 µM, the Km [5] was 77 µM and the Km [6] was 29 µM. For the same protein, the Km [7] was 51 µM, the Km [8] was 278 µM and the Km [9] was 101 µM.

B2: Amine oxidase [flavin-containing] B (Bos taurus) (protein)
chain: MSSKCDVVVVGGGISGMAAAKLLHDSGLNVIVLEARDRVGGRTYTLRNQKVKYVDLGGSYVGPTQNHILRLSKELGLETYKVNEVERLIHHTKGKSYPFRGSFPSVWNPITYLDHNNLWRTMDDMGREIPSDAPWKAPLAEQWDLMTMKELLDKICWTESSKQLAILFVNLCVTAEIHEVSALWFLWYVKQCGGTTRIFSTSNGGQERKFVGGSGQVSERIMDLLGDRVKLERPVIHIDQTGENVLVETLNHELYEAKYVISAVPPVLGMKIHFNPPLPMMRNQLITRVPLGSVIKSIVYYKEPFWRNMDYCGSMIIEGEEAPVAYALDDTKPDGSYPAIIGFILAHKARKLARLTKEERLKKLCDLYAKVLGSQEALHPVHYEEKNWCEEQYSGGCYTSYFPPGIMTQYGRVLRQPVGRIYFAGTETATHWSGYMEGAVEAGERAAREILHAMGKIPEDEIWLPEPESVDVPAKPITTTFLQRHLPSVPGLLKLIGLTTIFSATALGFLAHKRGLLVRI
B2 gave a Km [10] of 58 µM, a Km [11] of 143 µM and a Km [12] of 56 µM. The Km [13] was 274 µM, the Km [14] was 892 µM and the Km [15] was 167 µM. For the same protein, the Km [16] was 84 µM and the Km [17] was 284 µM.
